# Calls of active or inactive are those of the source.
# Assays:
# [1] = Permeability across apical to basolateral side in human Caco2 cells at 50 uM after 120 mins by LC/MS analysis; format: ADME, cell-based; details: Caco-2, read-out: permeability
# Outline: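 Caco-2 cells (passages 21–45) seeded at 4,000/well on PET transwell filters and used 21–26 days after seeding. Monolayers accepted at TEER ≥300 Ω·cm² and run in Hank's balanced salt solution. After 120 min incubation, receiver-side sample taken, acetonitrile-precipitated, quantified by LC/MS.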
# Liver [2] = assay: Intrinsic clearance in rat hepatic S9 fraction at 5 uM in presence of UDPGA/NADPH measured over 30 mins by LC/MS analysis; format: ADME, tissue-based; details: s9, 0.5 h
# Outline: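 Rat hepatic S9 (2 mg/mL protein) with compound 5 µM, 50 mM Tris-HCl pH 7.5, 8 mM MgCl2, 2 mM NADPH, 2 mM UDPGA, 12.7 µM alamethicin, 37 °C. Reaction started with S9. Aliquots taken over 0–30 min, quenched with acetonitrile, analyzed by LC/MS.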
# [3] = biological target: T1, Indoleamine 2,3-dioxygenase 1 (Homo sapiens, UniProt P14902); assay: Inhibition of IDO1 in IFN-gamma-stimulated human HeLa cells assessed as decrease in kynurenine levels after 48 hrs; format: cell-based
# Liver [4] = assay: Intrinsic clearance in rat hepatic S9 fraction at 5 uM in presence of UDPGA measured over 30 mins by LC/MS analysis; format: ADME; details: s9, 0.5 h
# Plasma = assay: Fraction unbound in human plasma after 2 hrs by equilibrium dialysis method; format: ADME, cell-free
# Outline: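 Equilibrium dialysis of human plasma (1 mL) containing compound against 1 mL 0.133 M phosphate buffer pH 7.4. Membrane cut-off 10,000 Da, teflon cells rotated at 12 rpm for 2 h at 37 °C. Recovered volumes weighed and matrix-matched 1:1. Acetonitrile precipitation, LC/MS/MS of both sides.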
# [5] = biological target: T1, Indoleamine 2,3-dioxygenase 1; assay: Inhibition of human N-terminal His-tagged IDO1 expressed in Escherichia coli using D-Trp as substrate
# CT26 [6] = assay: Antitumor activity against mouse CT26 cells allografted in immunocompetent Balb/c mouse assessed as reduction in tumor growth at 30 mg/kg, po measured on day 24 relative to vehicle-treated control; format: functional
# Mus musculus = assay: In vivo inhibition of IDO1 in wild type C57BL/6 mouse assessed as reduction in kynurenine levels in plasma at 50 mg/kg, po qd after 8 hrs by LC/MS/MS analysis; format: functional, organism-based
# Outline: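 Fed C57BL/6 mice given a single dose; food then removed. At various timepoints, blood taken by cardiac puncture. Plasma diluted 10-fold in water, TCA protein precipitation, then LC/MS/MS for tryptophan, kynurenine (linear 20–10,000 nM kynurenine, 200–100,000 nM tryptophan) and drug, against aqueous standards.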
# CT26 [7] = assay: Antitumor activity against mouse CT26 cells allografted in po dosed Balb/c nu/nu mouse assessed as tumor growth inhibition; format: functional, organism-based
# [8] = Half life in cynomolgus monkey at 10 mg/kg, po by LC/MS/MS analysis; format: ADME, organism-based, Macaca fascicularis; details: in vivo
# Outline: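 Male cynomolgus monkeys given 4 mg/kg IV (5% DMAC, 40% propylene glycol in saline) or 10 mg/kg orally (0.5% methylcellulose). EDTA plasma collected pre-dose through 24 h. Acetonitrile protein precipitation, then LC/MS/MS quantification, linear 2–10000 nM. PK parameters by standard non-compartmental methods.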
# [9] = AUC in mouse CT26 cells allografted immunocompetent Balb/c mouse model at 30 mg/kg, po by LC/MS/MS analysis; format: ADME, organism-based; details: in vivo
# [10] = Half life in rat at 5 mg/kg, po by LC/MS/MS analysis; format: ADME, organism-based; details: in vivo
# Outline: (§1)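 Male rats, 5 mg/kg IV in 10% DMAC/saline or 5 mg/kg oral in 0.5% aqueous methylcellulose. Plasma (EDTA) sampled pre-dose to 24 h. Quantified by acetonitrile precipitation and LC/MS/MS (2–10000 nM range, 0.1 mL). Non-compartmental analysis of concentration–time data.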
# Rattus norvegicus = assay: AUC in rat at 5 mg/kg, iv or 5 mg/kg, po by LC/MS/MS analysis; format: ADME, organism-based; details: in vivo; outline: as §1
# T1 sequence (P14902 whole entry): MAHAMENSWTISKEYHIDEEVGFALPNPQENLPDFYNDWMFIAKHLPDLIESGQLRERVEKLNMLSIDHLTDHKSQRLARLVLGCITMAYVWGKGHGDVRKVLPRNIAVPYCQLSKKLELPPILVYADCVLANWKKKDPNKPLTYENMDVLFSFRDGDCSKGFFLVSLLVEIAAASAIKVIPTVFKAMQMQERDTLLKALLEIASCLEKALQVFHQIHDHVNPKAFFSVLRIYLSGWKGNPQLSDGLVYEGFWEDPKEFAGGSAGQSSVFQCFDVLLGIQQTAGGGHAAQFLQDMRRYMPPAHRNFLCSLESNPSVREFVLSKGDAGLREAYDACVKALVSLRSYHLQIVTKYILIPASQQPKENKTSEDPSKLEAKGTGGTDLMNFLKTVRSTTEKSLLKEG
Structure (SMILES),"Papp A→B at 2 h, 50 µM [1]",CLH (Liver [2]),IC50 [3],CLH (Liver [4]),Fu (Plasma),IC50 [5],half-life [8],AUC [9],half-life [10],AUC (Rattus norvegicus),Efficacy (CT26 [6]),inhibition (Mus musculus),TGI (CT26 [7])
NCCNc1nonc1/C(=N/O)Nc1ccc(F)c(Br)c1,1.8 ×10⁻⁶ cm/s,15 mL/min/kg,98 nM,18.3 mL/min/kg,6.1%,290 nM,,,,,,,
CN(C)c1nonc1/C(=N/O)Nc1ccc(F)c(Br)c1,,> 36.7 mL/min/kg,> 5000 nM,> 36.7 mL/min/kg,,> 5000 nM,,,,,,,
Nc1nonc1C(=NO)Nc1ccc(F)c(Cl)c1,,> 36.7 mL/min/kg,,> 36.7 mL/min/kg,,,,,,,,,
COCCNc1nonc1/C(=N/O)Nc1ccc(F)c(Br)c1,44 ×10⁻⁶ cm/s,> 36.7 mL/min/kg,100 nM,> 36.7 mL/min/kg,0.9%,200 nM,,,,,,,
O/N=C(\Nc1ccc(F)c(Br)c1)c1nonc1NCc1ccccc1,,> 36.7 mL/min/kg,280 nM,35 mL/min/kg,< 0.5%,230 nM,,,,,,,
NS(=O)(=O)NCCNc1nonc1/C(=N/O)Nc1ccc(F)c(Br)c1 [EPACADOSTAT],,,,,,,,,,,56%,Active,inactive
CCNc1nonc1/C(=N/O)Nc1ccc(F)c(Br)c1,,> 36.7 mL/min/kg,35 nM,23.3 mL/min/kg,,180 nM,,,,,,,
OCCNc1nonc1/C(=N/O)Nc1ccc(F)c(Br)c1,31 ×10⁻⁶ cm/s,> 36.7 mL/min/kg,22 nM,> 36.7 mL/min/kg,2.3%,170 nM,,,,,,,

# More lines, in order of falling IC50 [3], values ahead:
"Papp A→B at 2 h, 50 µM [1]",CLH (Liver [2]),IC50 [3],CLH (Liver [4]),Fu (Plasma),IC50 [5],half-life [8],AUC [9],half-life [10],AUC (Rattus norvegicus),Structure (SMILES),Efficacy (CT26 [6]),inhibition (Mus musculus),TGI (CT26 [7])
19 ×10⁻⁶ cm/s,33 mL/min/kg,17 nM,15 mL/min/kg,4.4%,210 nM,,,,,CC(=O)NCCNc1nonc1/C(=N/O)Nc1ccc(F)c(Br)c1,,,
24 ×10⁻⁶ cm/s,25 mL/min/kg,16 nM,12 mL/min/kg,2.4%,100 nM,,,,,CS(=O)(=O)NCCNc1nonc1C(=NO)Nc1ccc(F)c(Br)c1,,,
,> 36.7 mL/min/kg,14 nM,> 36.7 mL/min/kg,,100 nM,,,,,CNc1nonc1/C(=N/O)Nc1ccc(F)c(Br)c1,,,
4.3 ×10⁻⁶ cm/s,13 mL/min/kg,11 nM,8.3 mL/min/kg,3.8%,120 nM,4 h,15.1 µM·h,2.7 h,3.3 µM·h,NS(=O)(=O)NCCNc1nonc1C(=NO)Nc1ccc(F)c(Cl)c1,13%,,
,23.3 mL/min/kg,10 nM,> 36.7 mL/min/kg,,50 nM,,,,,Nc1nonc1C(=Nc1ccc(F)c(Br)c1)NO,,,

# Source: ChEMBL document CHEMBL3997850 (ACS Med Chem Lett, 2017)
